Experimental data taken from ChEMBL document CHEMBL4765418, “Discovery of novel quinazolinone derivatives as potential anti-HBV and anti-HCC agents” (Eur J Med Chem, 2020).

What was measured:
[1] = Cytotoxicity against human HepG2 2.2.15 cells assessed as reduction in cell viability measured after 72 hrs by MTT assay; format: cell-based
How it was run: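 HepG2 2.2.15 cells (HBV-producing; grown in DMEM with 10% FBS, penicillin/streptomycin and 0.38 mg/mL G418) seeded in 96-well plates and grown 24 h, then treated 72 h with compounds. Viability read by MTT absorbance at 490 nm relative to untreated cells. CC50 is the dose causing 50% cell death.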

[2] = Selectivity index, ratio of CC50 for human HepG2 2.2.15 cells to IC50 for antiviral activity against HBV infected in human HepG2.2.15 cells assessed as inhibition of DNA replication; format: toxicity, cell-based; conditions: read-out: Ratio CC50/IC50
[3] = test system: HepG2; test: Antiproliferative activity against human HepG2 cells assessed as inhibition of cell proliferation after 72 hrs by MTT assay; format: functional, cell-based; conditions: HepG2, 72 h
How it was run: (§1)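 Cells seeded in 96-well plates and grown 24 h to reach exponential growth, then exposed to test compounds in culture medium for 72 h. Viability read by MTT absorbance at 490 nm relative to untreated cells. IC50 is the concentration giving 50% inhibition of proliferation.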

[4] = test system: Hepatitis B virus; test: Antiviral activity against HBV infected in human HepG2.2.15 cells assessed as inhibition of DNA replication supplemented with fresh medium containing compound every 2 days for 6 days by RT-PCR analysis; format: functional, organism-based; conditions: HepG2 2.2.15
How it was run: (§2)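 HepG2 2.2.15 cells (2×10^5/well, 24-well) left 24 h to recover from trypsinization, then given fresh medium with compound (single-point screen at 0.8 μM), renewed every 2 days for 6 days. Intracellular HBV DNA extracted and quantified by real-time PCR. IC50 is the dose giving 50% inhibition of DNA replication, taken from dose–response.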

[5] = test system: Hepatitis B virus; test: Antiviral activity against HBV infected in human HepG2.2.15 cells assessed as inhibition of DNA replication at 0.8 uM supplemented with fresh medium containing compound every 2 days for 6 days by RT-PCR analysis relative to control; format: functional; conditions: HepG2 2.2.15, 144 h, time 6 day; how it was run: as §2
[6] = test system: SK-HEP1; test: Antiproliferative activity against human SK-HEP1 cells assessed as inhibition of cell proliferation after 72 hrs by MTT assay; format: functional, cell-based; conditions: SK-HEP1, 72 h; how it was run: as §1
[7] = test system: Huh-7; test: Antiproliferative activity against human Huh-7 cells assessed as inhibition of cell proliferation after 72 hrs by MTT assay; format: functional, cell-based; conditions: Huh-7, 72 h; how it was run: as §1
[8] = test system: Hepatitis B virus; test: Antiviral activity against lamivudine and entecavir-resistant HBV harboring rtL180 M/rtM204V/rtT184L mutant infected in human HepG2.2.15 cells assessed as inhibition of DNA replication at 0.8 uM supplemented with fresh medium containing compound every 2 days for 6 days by RT-PCR analysis relative to control; format: functional; conditions: HepG2 2.2.15, 144 h, time 6 day
[9] = test system: Hepatitis B virus; test: Antiviral activity against HBV infected in human HepG2.2.15 cells assessed as inhibition of HBsAg production supplemented with fresh medium containing compound every 3 days for 6 days by EIA relative to control; format: functional, HepG2 2.2.15; conditions: time 6 day
[10] = test system: Hepatitis B virus; test: Antiviral activity against lamivudine and entecavir-resistant HBV harboring rtL180 M/rtM204V/rtT184L mutant infected in human HepG2.2.15 cells assessed as inhibition of DNA replication at 10 uM supplemented with fresh medium containing compound every 2 days for 6 days by RT-PCR analysis relative to control; format: functional; conditions: HepG2 2.2.15, 144 h, time 6 day
[11] = test system: Hepatitis B virus; test: Antiviral activity against HBV infected in human HepG2.2.15 cells assessed as inhibition of DNA replication at 10 uM supplemented with fresh medium containing compound every 2 days for 6 days by RT-PCR analysis relative to control; format: functional; conditions: HepG2 2.2.15, 144 h, time 6 day
[12] = test system: Hepatitis B virus; test: Antiviral activity against lamivudine and entecavir-resistant HBV harboring rtL180 M/rtM204V/rtT184L mutant infected in human HepG2.2.15 cells assessed as inhibition of DNA replication at 100 uM supplemented with fresh medium containing compound every 2 days for 6 days by RT-PCR analysis relative to control; format: functional; conditions: HepG2 2.2.15, 144 h, time 6 day
[13] = test system: Hepatitis B virus; test: Antiviral activity against HBV infected in human HepG2.2.15 cells assessed as inhibition of DNA replication at 100 uM supplemented with fresh medium containing compound every 2 days for 6 days by RT-PCR analysis relative to control; format: functional; conditions: HepG2 2.2.15, 144 h, time 6 day

CCN(CC)CCOc1ccc2nc(SCc3ccccc3OC)n(Cc3ccco3)c(=O)c2c1
CC50 at 72 h [1]: > 10 µM
selectivity ratio [2]: > 13
IC50 [3]: 19 µM
IC50 [4]: 770 nM
inhibition at 0.8 µM [5]: 52.6%

COc1ccc(C(C)=O)cc1CSc1nc2ccc(OCCN(C)C)cc2c(=O)n1Cc1ccccc1
CC50 at 72 h [1]: > 10 µM
IC50 [3]: 19 µM
inhibition at 0.8 µM [5]: 15.6%

COc1ccc(C(C)=O)cc1CSc1nc2ccc(OCCCN(C)C)cc2c(=O)n1Cc1ccco1
CC50 at 72 h [1]: > 10 µM
selectivity ratio [2]: > 12.7
IC50 [3]: 9.4 µM
IC50 [4]: 790 nM
inhibition at 0.8 µM [5]: 54.2%

COc1ccccc1CSc1nc2ccc(OCCCN(C)C)cc2c(=O)n1Cc1ccco1
CC50 at 72 h [1]: 8.38 µM
IC50 [3]: 6.76 µM
inhibition at 0.8 µM [5]: 34.4%

COc1ccccc1CSc1nc2ccc(OCCCN(C)C)cc2c(=O)n1Cc1ccccc1
CC50 at 72 h [1]: > 10 µM
IC50 [3]: 11.8 µM
inhibition at 0.8 µM [5]: 3.66%

COc1ccccc1CSc1nc2ccc(OCCN(C)C)cc2c(=O)n1Cc1ccco1
CC50 at 72 h [1]: > 10 µM
selectivity ratio [2]: > 13.9
IC50 [3]: > 100 µM
IC50 [4]: 720 nM
inhibition at 0.8 µM [5]: 67.1%

CN(C)CCOc1ccc2nc(SCc3ccccc3)n(Cc3cccs3)c(=O)c2c1
CC50 at 72 h [1]: > 10 µM
selectivity ratio [2]: > 13
IC50 [4]: 770 nM
inhibition at 0.8 µM [5]: 53.6%

CN(C)CCOc1ccc2nc(SCc3ccccc3)n(Cc3ccco3)c(=O)c2c1
CC50 at 72 h [1]: > 10 µM
IC50 [3]: 17.5 µM
inhibition at 0.8 µM [5]: 21.7%

CCN(CC)CCOc1ccc2nc(SCc3cc(C(C)=O)ccc3OC)n(Cc3ccccc3)c(=O)c2c1
CC50 at 72 h [1]: > 10 µM
IC50 [3]: > 20 µM
inhibition at 0.8 µM [5]: 4.93%

CNC(=O)c1cc(Oc2ccc(NC(=O)Nc3ccc(Cl)c(C(F)(F)F)c3)cc2)ccn1 [SORAFENIB]
IC50 [6]: 9.64 µM
IC50 [3]: 7.67 µM
IC50 [7]: 7.92 µM

COc1ccc(C(C)=O)cc1CSc1nc2ccc(OCCCN(C)C)cc2c(=O)n1Cc1cccs1
CC50 at 72 h [1]: 9.63 µM
IC50 [3]: 8.98 µM
inhibition at 0.8 µM [5]: 0.16%

CCN(CC)CCOc1ccc2nc(SCc3ccccc3)n(Cc3ccccc3)c(=O)c2c1
CC50 at 72 h [1]: > 10 µM
selectivity ratio [2]: > 15.2
IC50 [3]: > 20 µM
IC50 [4]: 660 nM
inhibition at 0.8 µM [5]: 64.5%

CCN(CC)CCOc1ccc2nc(SCc3ccccc3)n(Cc3ccco3)c(=O)c2c1
CC50 at 72 h [1]: > 10 µM
selectivity ratio [2]: > 15.9
IC50 [3]: 17.3 µM
IC50 [4]: 630 nM
inhibition at 0.8 µM [8]: 58.9%
inhibition at 0.8 µM [5]: 67.5%
inhibition (INH) [9]: 13.64%

C=C1[C@H](CO)[C@@H](O)C[C@@H]1n1cnc2c(=O)[nH]c(N)nc21 [ENTECAVIR]
inhibition at 10 µM [10]: 18.9%
inhibition at 10 µM [11]: 96.9%

CN(C)CCCOc1ccc2nc(SCc3ccccc3)n(Cc3ccccc3)c(=O)c2c1
CC50 at 72 h [1]: > 10 µM
IC50 [3]: > 20 µM
inhibition at 0.8 µM [5]: 42.8%

O=c1[nH]cc(F)c(=O)[nH]1 [FLUOROURACIL]
IC50 [3]: 8.69 µM

CCN(CC)CCOc1ccc2nc(SCc3ccccc3OC)n(Cc3ccccc3)c(=O)c2c1
CC50 at 72 h [1]: > 10 µM
IC50 [3]: > 20 µM
inhibition at 0.8 µM [5]: 9.8%

COc1ccccc1CSc1nc2ccc(OCCN(C)C)cc2c(=O)n1Cc1ccccc1
CC50 at 72 h [1]: > 10 µM
IC50 [3]: > 20 µM
inhibition at 0.8 µM [5]: 11.8%

CN(C)CCOc1ccc2nc(SCc3ccccc3)n(Cc3ccccc3)c(=O)c2c1
CC50 at 72 h [1]: > 10 µM
selectivity ratio [2]: > 14.7
IC50 [3]: > 20 µM
IC50 [4]: 680 nM
inhibition at 0.8 µM [5]: 65.5%

COc1ccccc1CSc1nc2ccc(OCCCN(C)C)cc2c(=O)n1Cc1cccs1
CC50 at 72 h [1]: > 10 µM
IC50 [3]: 8.81 µM
inhibition at 0.8 µM [5]: 21.6%

CCN(CC)CCOc1ccc2nc(SCc3cc(C(C)=O)ccc3OC)n(Cc3ccco3)c(=O)c2c1
CC50 at 72 h [1]: > 10 µM
IC50 [3]: 17 µM
inhibition at 0.8 µM [5]: 45.2%

Nc1ccn([C@@H]2CS[C@H](CO)O2)c(=O)n1 [LAMIVUDINE]
CC50 at 72 h [1]: > 100 µM
selectivity ratio [2]: > 1000
IC50 [4]: < 100 nM
inhibition at 100 µM [12]: 15.7%
inhibition at 0.8 µM [5]: 84.4%
inhibition (INH) [9]: 9.09%
inhibition at 100 µM [13]: 90%

COc1ccc(C(C)=O)cc1CSc1nc2ccc(OCCN(C)C)cc2c(=O)n1Cc1ccco1
CC50 at 72 h [1]: > 10 µM
IC50 [3]: 11.3 µM
inhibition at 0.8 µM [5]: 20.7%
